Data published in ChEMBL document CHEMBL1817572, “New, potent, selective, and short-acting peptidic V1a receptor agonists” (J Med Chem, 2011).
Bridge positions count the residues as written; N and C are the ends. Square brackets hold non-standard residues; d marks the D form. Peptide text beside a SMILES is read from it. Orn(iPr) = CC(C)NCCC[C@H](N)C(=O)O; Cha = N[C@@H](CC1CCCCC1)C(=O)O

Columns and labels:
[1] = target: Vasopressin V1a/V2 (Homo sapiens) (UniProt P30518+P37288); test: Selectivity ratio of EC50 for human vasopressin V2 receptor to EC50 for human vasopressin V1a receptor
Sequence of Vasopressin V1a/V2 (Homo sapiens) (P30518 whole entry, looked up): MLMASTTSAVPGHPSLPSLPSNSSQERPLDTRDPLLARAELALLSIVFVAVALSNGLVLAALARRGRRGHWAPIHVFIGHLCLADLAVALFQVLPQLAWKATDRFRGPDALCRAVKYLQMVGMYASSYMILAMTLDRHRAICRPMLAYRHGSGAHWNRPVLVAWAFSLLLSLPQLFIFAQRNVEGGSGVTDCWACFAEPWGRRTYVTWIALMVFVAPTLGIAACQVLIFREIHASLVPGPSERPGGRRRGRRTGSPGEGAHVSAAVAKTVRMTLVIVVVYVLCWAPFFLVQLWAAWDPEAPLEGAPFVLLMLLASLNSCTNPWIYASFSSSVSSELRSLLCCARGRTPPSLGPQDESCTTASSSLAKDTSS
Sequence of Vasopressin V1a/V2 (Homo sapiens) (P37288 whole entry, looked up): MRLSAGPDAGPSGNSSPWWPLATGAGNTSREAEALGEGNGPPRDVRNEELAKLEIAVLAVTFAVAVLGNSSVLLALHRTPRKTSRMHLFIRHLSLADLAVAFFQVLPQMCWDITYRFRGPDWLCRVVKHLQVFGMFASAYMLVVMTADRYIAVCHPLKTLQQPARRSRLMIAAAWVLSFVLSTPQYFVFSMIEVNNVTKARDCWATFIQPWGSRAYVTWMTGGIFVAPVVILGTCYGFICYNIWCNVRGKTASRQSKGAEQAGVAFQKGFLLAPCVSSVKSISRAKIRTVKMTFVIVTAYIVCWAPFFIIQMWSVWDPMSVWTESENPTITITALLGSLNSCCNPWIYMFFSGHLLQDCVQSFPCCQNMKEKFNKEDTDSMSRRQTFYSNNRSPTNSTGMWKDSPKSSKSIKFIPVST

[2] = target: T1, Vasopressin V1b receptor (Homo sapiens, UniProt P47901); test: Agonist activity at recombinant human vasopressin V1b receptor expressed in Flp-In-293 cells by luciferase reporter gene assay; type: functional, cell-based; details: read-out: EC50
T1 sequence (P47901 whole entry): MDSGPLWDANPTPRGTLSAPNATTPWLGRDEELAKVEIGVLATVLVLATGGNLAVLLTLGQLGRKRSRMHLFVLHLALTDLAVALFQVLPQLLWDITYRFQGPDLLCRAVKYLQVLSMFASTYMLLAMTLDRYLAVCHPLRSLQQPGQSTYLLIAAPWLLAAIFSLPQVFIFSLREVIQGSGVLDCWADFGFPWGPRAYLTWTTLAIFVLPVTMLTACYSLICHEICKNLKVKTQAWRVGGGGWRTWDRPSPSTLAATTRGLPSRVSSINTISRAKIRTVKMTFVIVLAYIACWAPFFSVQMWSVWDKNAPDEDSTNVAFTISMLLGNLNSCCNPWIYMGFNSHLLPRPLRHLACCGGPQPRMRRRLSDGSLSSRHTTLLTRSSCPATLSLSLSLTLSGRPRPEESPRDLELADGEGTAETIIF
In short: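 Reporter gene assays in HEK293 cells transiently cotransfected with V1a (human or rat) or human V2 receptor vector plus NFAT-luciferase (V1a) or CRE-luciferase (V2) reporter; V1b in Flp-In-293 stably expressing receptor, OT in CHO-K1 stably expressing receptor, both transiently transfected with NFAT-luciferase. Two days post-transfection, peptides added for 5 h at 37 °C, lysis with luciferin, luminescence read.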

[3] = target: Vasopressin V1a receptor (Rattus norvegicus, UniProt P30560); test: Agonist activity at recombinant rat vasopressin V1a receptor expressed in HEK293 cells by luciferase reporter gene assay; type: functional, cell-based; details: read-out: EC50
Sequence of Vasopressin V1a receptor (Rattus norvegicus, UniProt P30560) (P30560 whole entry): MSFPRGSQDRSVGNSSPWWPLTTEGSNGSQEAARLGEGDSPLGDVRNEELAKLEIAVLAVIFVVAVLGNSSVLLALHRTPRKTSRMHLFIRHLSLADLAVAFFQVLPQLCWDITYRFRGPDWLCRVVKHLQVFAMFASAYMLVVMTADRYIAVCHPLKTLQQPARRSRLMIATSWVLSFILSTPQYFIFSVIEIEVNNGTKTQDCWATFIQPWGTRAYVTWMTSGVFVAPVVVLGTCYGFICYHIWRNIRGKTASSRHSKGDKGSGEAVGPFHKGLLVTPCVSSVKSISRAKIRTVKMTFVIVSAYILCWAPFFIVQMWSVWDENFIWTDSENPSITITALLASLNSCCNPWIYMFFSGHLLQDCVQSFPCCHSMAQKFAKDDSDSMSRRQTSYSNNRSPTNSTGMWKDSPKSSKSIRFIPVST

[4] = target: T2, Oxytocin receptor (Homo sapiens, UniProt P30559); test: Agonist activity at human OT receptor expressed in CHO-K1 cells by luciferase reporter gene assay; type: functional, cell-based
T2 sequence (P30559 whole entry): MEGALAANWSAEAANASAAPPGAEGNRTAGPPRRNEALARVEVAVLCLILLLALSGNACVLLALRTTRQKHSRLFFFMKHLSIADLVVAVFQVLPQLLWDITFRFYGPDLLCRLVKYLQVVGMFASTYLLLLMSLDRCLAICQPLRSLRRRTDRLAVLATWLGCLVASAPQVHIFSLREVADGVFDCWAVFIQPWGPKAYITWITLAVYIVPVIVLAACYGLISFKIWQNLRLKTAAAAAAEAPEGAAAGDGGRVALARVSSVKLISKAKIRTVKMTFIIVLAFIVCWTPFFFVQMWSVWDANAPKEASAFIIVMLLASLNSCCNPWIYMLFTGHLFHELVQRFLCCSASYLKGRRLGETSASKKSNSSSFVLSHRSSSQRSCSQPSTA

[5] = target: Vasopressin V1a receptor (Homo sapiens, UniProt P37288); test: Agonist activity at recombinant human vasopressin V1a receptor expressed in HEK293 cells by luciferase reporter gene assay; type: functional, cell-based; details: read-out: EC50
Sequence of Vasopressin V1a receptor (Homo sapiens, UniProt P37288) (P37288 whole entry): as the sequence (P37288 whole entry, looked up) above

[6] = species: Homo sapiens; test: Selectivity ratio of EC50 for human vasopressin V1b receptor to EC50 for human vasopressin V1a receptor
[7] = test system: Rattus norvegicus; test: Vasoconstriction in Wistar rat assessed as assessed as decay in vasopressive duration of action at 60 nmol/kg, iv bolus measured over 10 sec interval; type: functional
In short: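 Fasted male Wistar rats (206–340 g) under isoflurane, then thiobutabarbital 150 mg/kg ip, ventilated, 37–38 °C, with carotid pressure and jugular dosing. Dibenamine 1.8 mg/rat iv pretreatment. Sequence: iv boluses (0.5 mL/kg) of heparinized vehicle, then two reference doses of 0.1 nmol/kg, then two test doses; one matches the reference diastolic pressure rise. Relative duration = reference decay rate / test decay rate; mean ± SEM.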

[8] = target: Vasopressin V2 receptor (Homo sapiens, UniProt P30518); test: Agonist activity at recombinant human vasopressin V2 receptor expressed in HEK293 cells by luciferase reporter gene assay; type: functional, cell-based; details: read-out: EC50
Sequence of Vasopressin V2 receptor (P30518 whole entry): as the sequence (P30518 whole entry, looked up) above

[9] = species: Homo sapiens; test: Selectivity ratio of EC50 for human oxytocin receptor to EC50 for human vasopressin V1a receptor

Ratio EC50 [1]: 690 | EC50 [2]: 110 nM | EC50 [3]: 57 nM | EC50 ([4]; cho-k1, read-out: EC50): > 10000 nM | EC50 ([4]; read-out: pEC50 (converted)): > 10000 nM | EC50 [5]: 1.4 nM | Ratio EC50 [6]: 78 | EC50 [8]: 970 nM | Ratio EC50 [9]: > 7100
Compound: CC[C@H](C)[C@@H]1NC(=O)[C@H](CC2CCCCC2)NC(=O)[C@@H](N)CSSC[C@@H](C(=O)N2CCC[C@H]2C(=O)N[C@@H](CCCNC(C)C)C(=O)NCC(N)=O)NC(=O)[C@H](CC(N)=O)NC(=O)[C@H](CC(N)=O)NC1=O (H-C[Cha]INNCP[Orn(iPr)]G-NH2; disulfide 1-6)
Time [7]: 4.1 unitless ratio
